Measurements from different studies.
Compare with care: the assays were run in different laboratories.
ALK: ALK tyrosine kinase receptor (ALK, Homo sapiens, UniProt Q9UM73)
ALK C1156Y: ALK tyrosine kinase receptor (ALK, Homo sapiens, UniProt Q9UM73, C1156Y)
ALK L1196M: ALK tyrosine kinase receptor (ALK, Homo sapiens, UniProt Q9UM73, L1196M)

Compound	target	effect on	mode	method	tested at	endpoint	result
N#Cc1ccc(NC(=O)Nc2ccccc2)cc1	ALK	cell-free assay	–	competition with immobilised ligand	25 µM	remaining binding	76%
CCCCC(=O)Nc1ccc(-c2ccc3ncn(CCC)c(=O)c3c2)cn1	ALK C1156Y	binding	–	competition with immobilised ligand	0.5 µM	remaining binding	100%
Cc1ccc(NC(=O)c2ccnc(C(F)(F)F)c2)cc1-c1cc(OCCO)nc(N2CCOCC2)c1	ALK	binding	–	–	1 µM	remaining binding	89%
CS(=O)(=NC#N)c1ccccc1Nc1nc(Nc2ccc(CO)nc2)ncc1Cl (centres unmarked)	ALK	enzyme activity	inhibitor	radiometric	1 µM	remaining activity	23.4%
CN1CCN(C(=O)c2ccc(NC(=O)Nc3ccc(N(C)c4ccnc(Nc5ccc(CS(C)(=O)=O)cc5)n4)cc3)cc2)CC1	ALK L1196M	binding	–	–	1 µM	remaining binding	83%
COc1ccc2oc(-c3ccc4nc(N)oc4c3)c/c(=N\c3ccccc3NC(=O)CCN)c2c1	ALK	binding	–	–	1 µM	remaining binding	106%
CNC(=O)c1ccccc1Nc1nc(Nc2ccc(CO)nc2)ncc1Cl	ALK	enzyme activity	inhibitor	radiometric	1 µM	remaining activity	2.92%
CO[C@@H]1[C@H](N(C)C(=O)c2ccccc2)C[C@H]2O[C@]1(C)n1c3ccccc3c3c4c(c5c6ccccc6n2c5c31)C(=O)NC4	ALK	enzyme activity	inhibitor	–	1 µM	inhibition	54%
COc1ccc2[nH]c3c4[nH]c5ccc(OC)cc5c4c4c(c3c2c1)C(=O)NC4=O	ALK L1196M	binding	–	–	1 µM	remaining binding	70%
C=CC(=O)N1CCC([C@@H]2CCNc3c(C(N)=O)c(-c4ccc(Oc5ccccc5)cc4)nn32)CC1	ALK L1196M	cell-free assay	–	–	1 µM	inhibition	19%
CS(=O)(=NC#N)c1ccccc1Nc1nc(Nc2ccnc(CO)c2)ncc1Cl (centres unmarked)	ALK	enzyme activity	inhibitor	radiometric	1 µM	remaining activity	36.7%
CC#CC(=O)N1CCC[C@H]1c1nc(-c2ccc(C(=O)Nc3ccccn3)cc2)c2c(N)nccn12	ALK C1156Y	enzyme activity	inhibitor	–	1 µM	inhibition	0%
C#Cc1cnc(Nc2ccc(CO)cc2)nc1Nc1ccccc1C(=O)NC	ALK	enzyme activity	inhibitor	radiometric	1 µM	remaining activity	2.4%
C1=C/COCc2cc(ccc2OCCN2CCCC2)Nc2nccc(n2)-c2cccc(c2)COC/1	ALK C1156Y	binding	–	–	0.1 µM	remaining binding	97%
